Data set [1] addresses Tyrosine-protein kinase Blk (Homo sapiens) (UniProt P51451). In words: Inhibition of partial length human wild type BLK expressed in bacterial expression system assessed as residual activity at 1 uM relative to control.
Data set [2] is described as follows: Antiproliferative activity against mouse BA/F3 cells assessed as cell viability after 72 hrs by CellTiter-Glo or CCK-8 assay. It counts as cell-based, BaF3. A general note: In ATP-based viability assays light output follows the ATP content of the culture.
Data set [3] concerns the target Tyrosine-protein kinase HCK (Homo sapiens) (UniProt P08631). In words: Inhibition of full length human wild type HCK expressed in bacterial expression system assessed as residual activity at 1 uM relative to control.
The test system of another data set is BaF3. The following applies: Homo sapiens.
Data set [4] deals with Tyrosine-protein kinase Blk (Homo sapiens) (UniProt P51451). The note with it: BaF3.
Chain of Tyrosine-protein kinase Blk (Homo sapiens) (P51451 2-505 limits assumed): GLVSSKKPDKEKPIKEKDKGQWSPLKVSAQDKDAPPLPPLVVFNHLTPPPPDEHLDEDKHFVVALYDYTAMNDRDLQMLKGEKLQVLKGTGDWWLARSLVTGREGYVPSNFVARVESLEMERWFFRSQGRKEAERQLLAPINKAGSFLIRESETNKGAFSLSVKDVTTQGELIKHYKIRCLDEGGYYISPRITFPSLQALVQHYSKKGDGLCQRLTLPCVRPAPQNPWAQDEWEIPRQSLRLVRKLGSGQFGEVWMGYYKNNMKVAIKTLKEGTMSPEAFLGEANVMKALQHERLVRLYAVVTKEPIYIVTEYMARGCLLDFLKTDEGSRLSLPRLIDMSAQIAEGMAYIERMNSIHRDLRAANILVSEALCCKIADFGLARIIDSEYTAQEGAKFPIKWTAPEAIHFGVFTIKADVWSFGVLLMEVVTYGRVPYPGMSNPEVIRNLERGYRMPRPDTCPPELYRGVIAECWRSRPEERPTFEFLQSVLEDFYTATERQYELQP
Data set [5] is described as follows: AUC(0 to t) in Sprague-Dawley rat at 1 mg/kg, iv. The note with it: in vivo. It counts as ADME, organism-based.
Another data set deals with K562. In words: Antitumor activity against human K562 cells xenografted in nu/nu mouse assessed as tumor growth inhibition at 50 mg/kg/day, qd administered through oral gavage measured after 16 days. In kind it is functional. The following applies: 384 h, read-out: TGI. Put shortly:
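Female nu/nu mice bore established K562 xenografts and received daily oral dosing at 25.0 or 50.0 mg/kg/d, or vehicle, starting when tumors reached 200 to 400 mm3, for 16 days. Groups had 5 animals; data are mean ± SEM. Tumor size and body weight were normalized to initial values, and final tumor weight was recorded. Tumor tissue was stained with HE, Ki-67 and TUNEL.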
A general note: Xenograft models place foreign cells or tissue in a host animal.

Data set [6] deals with Tyrosine-protein kinase Lck (Homo sapiens) (UniProt P06239). The following applies: BaF3.
Chain of Tyrosine-protein kinase Lck (Homo sapiens) (P06239 2-509 limits assumed): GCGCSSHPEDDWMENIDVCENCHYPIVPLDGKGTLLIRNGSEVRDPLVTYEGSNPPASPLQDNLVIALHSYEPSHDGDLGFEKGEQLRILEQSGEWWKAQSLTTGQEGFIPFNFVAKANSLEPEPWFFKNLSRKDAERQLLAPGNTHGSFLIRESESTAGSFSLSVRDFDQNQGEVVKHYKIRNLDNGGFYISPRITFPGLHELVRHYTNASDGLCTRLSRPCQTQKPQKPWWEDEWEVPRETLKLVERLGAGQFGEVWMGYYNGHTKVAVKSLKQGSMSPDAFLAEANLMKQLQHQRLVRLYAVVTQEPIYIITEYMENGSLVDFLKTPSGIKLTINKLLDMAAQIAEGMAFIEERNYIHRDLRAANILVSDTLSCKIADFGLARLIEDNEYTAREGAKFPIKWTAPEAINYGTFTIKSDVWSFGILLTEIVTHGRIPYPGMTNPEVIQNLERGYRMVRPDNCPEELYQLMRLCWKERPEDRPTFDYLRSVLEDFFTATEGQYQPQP
Data set [7] can be described thus: Tmax in Sprague-Dawley rat at 10 mg/kg, po. In kind it is ADME, organism-based. The following applies: in vivo.
In data set [8] the target is Proto-oncogene tyrosine-protein kinase Src (Homo sapiens, UniProt P12931). As to the kind of experiment: Inhibition of SRC phosphorylation in human MEG01 cells at 0.01 to 3 uM after 1 hr by immunoblotting method. It counts as cell-based. The following applies: MEG-01. Put shortly: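 Cells were treated for 1 h at the indicated concentrations. Whole-cell lysates were then analysed by Western blot for phosphorylation of signalling proteins in the BCR-ABL pathway.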
Chain of Proto-oncogene tyrosine-protein kinase Src (P12931 2-536 limits assumed): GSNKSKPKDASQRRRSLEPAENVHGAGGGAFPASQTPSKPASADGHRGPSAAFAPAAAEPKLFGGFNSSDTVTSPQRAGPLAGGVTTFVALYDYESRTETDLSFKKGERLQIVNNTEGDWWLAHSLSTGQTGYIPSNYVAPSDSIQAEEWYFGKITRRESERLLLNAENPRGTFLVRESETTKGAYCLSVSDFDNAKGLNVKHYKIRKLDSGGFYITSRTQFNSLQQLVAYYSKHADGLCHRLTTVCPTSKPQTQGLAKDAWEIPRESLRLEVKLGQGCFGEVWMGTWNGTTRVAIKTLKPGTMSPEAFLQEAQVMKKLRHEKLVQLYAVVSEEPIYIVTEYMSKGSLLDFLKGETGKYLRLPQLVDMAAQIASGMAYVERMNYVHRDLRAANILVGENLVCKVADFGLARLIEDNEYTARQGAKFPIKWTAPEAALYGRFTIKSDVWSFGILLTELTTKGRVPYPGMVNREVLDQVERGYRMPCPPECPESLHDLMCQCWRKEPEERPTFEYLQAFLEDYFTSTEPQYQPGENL
A general note: Immunoblotting shows a protein as a band on a membrane.

The target in data set [9] is T1, Bcr/Abl fusion protein (Homo sapiens) (UniProt P00519+P11274). As to the kind of experiment: Inhibition of BCR/ABL in human KU812 cells assessed as downregulation of Stat5 phosphorylation at […] site after 1 hr by immunoblotting method. In kind it is cell-based. Put shortly:
(§1)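 KU812, K562 and MEG-01 cells were exposed to compound at the indicated concentrations for 1 h. Whole-cell lysates were then analysed by Western blot for phosphorylated signaling proteins.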

In data set [10] the test system is Mast/stem cell growth factor receptor Kit (Homo sapiens), P10721 [L576P]. As to the kind of experiment: Inhibition of partial length human KIT L576P mutant expressed in bacterial expression system assessed as residual activity at 1 uM relative to control.
Chain of Mast/stem cell growth factor receptor Kit (Homo sapiens), P10721 [L576P] (P10721 whole entry L576P, the tested form may be a part): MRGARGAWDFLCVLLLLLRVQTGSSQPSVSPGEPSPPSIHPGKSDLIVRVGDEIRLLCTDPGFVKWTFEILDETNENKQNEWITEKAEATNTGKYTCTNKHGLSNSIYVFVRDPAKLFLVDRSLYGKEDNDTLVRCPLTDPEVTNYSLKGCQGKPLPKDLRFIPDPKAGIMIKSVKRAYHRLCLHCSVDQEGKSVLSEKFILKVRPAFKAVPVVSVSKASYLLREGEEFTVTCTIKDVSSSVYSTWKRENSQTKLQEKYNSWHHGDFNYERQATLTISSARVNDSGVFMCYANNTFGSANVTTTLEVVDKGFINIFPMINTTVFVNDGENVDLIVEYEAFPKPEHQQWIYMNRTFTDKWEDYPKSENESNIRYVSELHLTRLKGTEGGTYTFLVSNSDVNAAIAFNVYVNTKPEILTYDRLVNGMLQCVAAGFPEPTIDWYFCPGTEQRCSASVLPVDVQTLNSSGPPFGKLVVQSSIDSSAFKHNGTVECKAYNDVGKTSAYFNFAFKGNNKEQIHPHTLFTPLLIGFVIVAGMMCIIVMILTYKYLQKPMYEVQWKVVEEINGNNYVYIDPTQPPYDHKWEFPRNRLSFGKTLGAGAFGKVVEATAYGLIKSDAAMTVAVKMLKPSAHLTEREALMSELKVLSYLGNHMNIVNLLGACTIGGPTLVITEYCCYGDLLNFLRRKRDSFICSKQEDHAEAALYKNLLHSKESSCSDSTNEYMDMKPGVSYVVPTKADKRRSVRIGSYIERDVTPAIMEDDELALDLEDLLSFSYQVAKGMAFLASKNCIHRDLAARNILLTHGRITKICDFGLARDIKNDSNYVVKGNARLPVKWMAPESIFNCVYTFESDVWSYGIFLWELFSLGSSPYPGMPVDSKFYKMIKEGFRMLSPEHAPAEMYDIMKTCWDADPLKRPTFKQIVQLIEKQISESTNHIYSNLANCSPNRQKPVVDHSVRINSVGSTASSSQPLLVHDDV
In data set [11] the target is T1, Bcr/Abl fusion protein (Homo sapiens). In words: Inhibition of BCR/ABL in human MEG01 cells assessed as downregulation of ERK phosphorylation at Thr202/Tyr204 site after 1 hr by immunoblotting method. It counts as cell-based. The note with it: MEG-01. Put shortly:
as §1

SMILES strings stand for the structures. Activity calls are given as the source filed them. The rule behind the calls is not given here. A value given as a limit tells only on which side of the number the result lay.

By GI50 is commonly meant the concentration giving 50% growth inhibition. What is called AUC(0-t) is the area under the concentration-time curve up to a stated or last time point. Higher therefore signals more exposure. Usually Tmax stands for the time from dosing to the highest level.

T1 sequence (P00519 whole entry, looked up, the tested form may be a part): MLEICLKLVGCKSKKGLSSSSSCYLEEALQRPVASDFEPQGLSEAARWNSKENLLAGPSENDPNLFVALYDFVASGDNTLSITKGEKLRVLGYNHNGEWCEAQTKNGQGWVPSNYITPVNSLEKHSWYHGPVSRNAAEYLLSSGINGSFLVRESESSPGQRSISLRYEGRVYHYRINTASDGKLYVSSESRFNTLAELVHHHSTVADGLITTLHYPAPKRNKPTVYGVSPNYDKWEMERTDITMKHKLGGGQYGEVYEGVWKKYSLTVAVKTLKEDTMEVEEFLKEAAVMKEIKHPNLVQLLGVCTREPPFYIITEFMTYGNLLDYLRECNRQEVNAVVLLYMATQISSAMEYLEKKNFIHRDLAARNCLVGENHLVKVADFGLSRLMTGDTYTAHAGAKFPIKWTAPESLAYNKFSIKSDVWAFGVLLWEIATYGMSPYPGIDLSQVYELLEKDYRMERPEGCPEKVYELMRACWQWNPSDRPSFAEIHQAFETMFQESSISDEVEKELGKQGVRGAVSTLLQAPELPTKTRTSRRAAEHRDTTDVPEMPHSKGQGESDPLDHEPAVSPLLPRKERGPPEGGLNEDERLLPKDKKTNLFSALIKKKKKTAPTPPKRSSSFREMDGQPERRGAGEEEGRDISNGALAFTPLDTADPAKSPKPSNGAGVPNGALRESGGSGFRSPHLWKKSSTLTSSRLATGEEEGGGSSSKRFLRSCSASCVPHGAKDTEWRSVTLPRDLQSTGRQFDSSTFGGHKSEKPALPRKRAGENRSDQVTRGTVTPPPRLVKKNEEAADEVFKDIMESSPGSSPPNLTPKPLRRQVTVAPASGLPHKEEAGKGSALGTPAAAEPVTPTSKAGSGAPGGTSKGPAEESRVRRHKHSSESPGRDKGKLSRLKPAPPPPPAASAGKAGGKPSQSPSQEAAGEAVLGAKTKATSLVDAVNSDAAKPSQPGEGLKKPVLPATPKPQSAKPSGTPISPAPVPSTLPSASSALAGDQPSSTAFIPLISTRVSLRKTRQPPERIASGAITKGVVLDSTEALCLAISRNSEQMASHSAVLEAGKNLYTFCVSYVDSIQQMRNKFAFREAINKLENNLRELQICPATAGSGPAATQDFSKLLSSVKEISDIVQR
T1 sequence (P11274 whole entry, looked up, the tested form may be a part): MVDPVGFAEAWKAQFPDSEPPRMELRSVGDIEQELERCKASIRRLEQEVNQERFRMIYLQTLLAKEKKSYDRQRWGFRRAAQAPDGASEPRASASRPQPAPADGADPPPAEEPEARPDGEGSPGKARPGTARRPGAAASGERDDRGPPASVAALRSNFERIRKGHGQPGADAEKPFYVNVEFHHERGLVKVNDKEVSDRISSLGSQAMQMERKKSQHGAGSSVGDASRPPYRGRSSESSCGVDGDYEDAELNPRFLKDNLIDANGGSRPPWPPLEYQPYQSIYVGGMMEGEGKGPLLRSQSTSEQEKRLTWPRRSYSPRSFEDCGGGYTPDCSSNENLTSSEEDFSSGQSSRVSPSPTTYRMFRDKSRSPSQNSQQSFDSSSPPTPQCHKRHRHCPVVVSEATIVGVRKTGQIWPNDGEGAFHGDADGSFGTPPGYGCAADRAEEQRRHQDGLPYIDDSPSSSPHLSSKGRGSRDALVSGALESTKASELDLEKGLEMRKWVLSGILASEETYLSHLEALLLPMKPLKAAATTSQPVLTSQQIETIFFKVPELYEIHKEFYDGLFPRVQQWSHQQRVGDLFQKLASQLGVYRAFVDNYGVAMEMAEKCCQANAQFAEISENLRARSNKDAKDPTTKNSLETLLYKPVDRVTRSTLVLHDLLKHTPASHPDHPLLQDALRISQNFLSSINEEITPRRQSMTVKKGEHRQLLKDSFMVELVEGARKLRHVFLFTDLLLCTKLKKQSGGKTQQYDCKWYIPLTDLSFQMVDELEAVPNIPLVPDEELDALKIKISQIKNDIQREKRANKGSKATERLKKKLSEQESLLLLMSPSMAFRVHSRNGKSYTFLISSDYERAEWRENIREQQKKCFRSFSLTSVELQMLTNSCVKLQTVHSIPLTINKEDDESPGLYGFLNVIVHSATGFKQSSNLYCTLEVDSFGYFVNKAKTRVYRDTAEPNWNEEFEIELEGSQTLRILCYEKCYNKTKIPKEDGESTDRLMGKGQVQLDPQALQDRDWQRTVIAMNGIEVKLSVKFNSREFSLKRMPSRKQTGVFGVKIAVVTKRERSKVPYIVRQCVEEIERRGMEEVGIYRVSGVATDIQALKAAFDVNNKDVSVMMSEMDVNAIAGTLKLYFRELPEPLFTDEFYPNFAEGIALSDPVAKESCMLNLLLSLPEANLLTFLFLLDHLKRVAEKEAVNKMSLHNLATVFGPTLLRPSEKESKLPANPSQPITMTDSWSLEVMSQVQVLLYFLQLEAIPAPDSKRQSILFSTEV

`CNc1nc(Nc2ccc(C)c(N)c2)ncc1C(=O)Nc1cc(NC(=O)c2cccc(C(F)(F)F)c2)ccc1C`: the Activity in [1] amounted to 0.55%; in data set [3] it was 0.7%; in data set [10] it was 0.8%. Further, the GI50 at 72 h in [2] was > 10000 nM. For the same molecule, the GI50 in the data set on BaF3 stood at 73 nM; in [4], 1100 nM; in [6], 600 nM. In data set [5], this molecule returned an AUC(0-t) of 636 ng·h/mL. Further, in the data set on K562, the inhibition in vivo at 50 mg/kg/day was 48.3%. Also, the Tmax in data set [7] turned out to be 1 h. Moreover, the inhibition entry in data set [8] was “inactive”. Further, the inhibition entry in [9] and in [11] was “Dose-dependent effect” each time.

Values taken from ChEMBL document CHEMBL3779840, “Discovery of 2-((3-Amino-4-methylphenyl)amino)-N-(2-methyl-5-(3-(trifluoromethyl)benzamido)phenyl)-4-(methylamino)pyrimidine-5-carboxamide (CHMFL-ABL-053) as a Potent, Selective, and Orally Available BCR-ABL/SRC/p38 Kinase Inhibitor for Chronic Myeloid Leukemia” (J Med Chem, 2016).
